These molecules were tested on Escherichia coli (assay: Antibacterial activity against Escherichia coli CECT 405 assessed as inhibition of microbial growth incubated for 18 hrs by 2-fold microtiter broth dilution method). Settings: CECT 405, 18 h.
Assay type: functional, organism-based
How it was run: (§1)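 Compounds in DMSO, ten 2-fold serial dilutions (125 down to 0.24 µg/mL tested). Bacteria at OD620 = 0.001 in Nutrient Broth mixed 1:1 with dilutions. Incubated overnight (18 h) at 28°C or 37°C according to strain. Growth read turbidimetrically at OD620. MIC is the lowest concentration giving complete growth inhibition. Triplicate runs. Tetracycline as reference.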

Compound | MIC [µg/mL]
O=C1O/C(=C\c2ccc(O)cc2)C(c2ccc(O)cc2)=C1C(=O)c1ccco1 | 31.2
O=C1O/C(=C\c2ccc(O)cc2)C(c2ccc(O)cc2)=C1C(=O)c1ccc(O)cc1 | 62.5
O=C1O/C(=C\c2ccc(O)c(Br)c2)C(c2ccc(O)cc2)=C1C(=O)c1ccc(O)c(Br)c1 | 125
CN(C)[C@@H]1C(O)=C(C(N)=O)C(=O)[C@@]2(O)C(O)=C3C(=O)c4c(O)cccc4[C@@](C)(O)[C@H]3C[C@@H]12 [TETRACYCLINE] | 7.81
O=C1O/C(=C\c2ccc(O)c(Br)c2)C(c2ccc(O)c(Br)c2)=C1C(=O)c1cc(Br)c(O)c(Br)c1 [CADIOLIDE C] | 3.9
O=C1O/C(=C\c2cc(Br)c(O)c(Br)c2)C(c2cc(Br)c(O)c(Br)c2)=C1C(=O)c1ccc(O)cc1 | 7.81

What follows are molecules tested on Enterococcus faecalis (assay: Antibacterial activity against Enterococcus faecalis CECT 481 assessed as inhibition of microbial growth incubated for 18 hrs by 2-fold microtiter broth dilution method). Settings: CECT 481, 18 h.
Assay type: functional, organism-based
How it was run: as §1

Compound | MIC [µg/mL]
O=C1O/C(=C\c2ccc(O)cc2)C(c2ccc(O)cc2)=C1C(=O)c1ccco1 | 31.2
O=C1O/C(=C\c2ccc(O)cc2)C(c2ccc(O)cc2)=C1C(=O)c1ccc(O)cc1 | 125
O=C1O/C(=C\c2ccc(O)c(Br)c2)C(c2ccc(O)cc2)=C1C(=O)c1ccc(O)c(Br)c1 | > 125
CN(C)[C@@H]1C(O)=C(C(N)=O)C(=O)[C@@]2(O)C(O)=C3C(=O)c4c(O)cccc4[C@@](C)(O)[C@H]3C[C@@H]12 [TETRACYCLINE] | 0.48
O=C1O/C(=C\c2ccc(O)c(Br)c2)C(c2ccc(O)c(Br)c2)=C1C(=O)c1cc(Br)c(O)c(Br)c1 [CADIOLIDE C] | 3.9
O=C1O/C(=C\c2cc(Br)c(O)c(Br)c2)C(c2cc(Br)c(O)c(Br)c2)=C1C(=O)c1ccc(O)cc1 | 3.9

What follows are molecules tested on Bacillus cereus (assay: Antibacterial activity against Bacillus cereus CECT 148 assessed as inhibition of microbial growth incubated for 18 hrs by 2-fold microtiter broth dilution method). Settings: CECT 148, 18 h.
Assay type: functional, organism-based
How it was run: as §1

Compound | MIC [µg/mL]
O=C1O/C(=C\c2ccc(O)cc2)C(c2ccc(O)cc2)=C1C(=O)c1ccco1 | 15.6
O=C1O/C(=C\c2ccc(O)cc2)C(c2ccc(O)cc2)=C1C(=O)c1ccc(O)cc1 | 62.5
O=C1O/C(=C\c2ccc(O)c(Br)c2)C(c2ccc(O)cc2)=C1C(=O)c1ccc(O)c(Br)c1 | 3.9
CN(C)[C@@H]1C(O)=C(C(N)=O)C(=O)[C@@]2(O)C(O)=C3C(=O)c4c(O)cccc4[C@@](C)(O)[C@H]3C[C@@H]12 [TETRACYCLINE] | 3.9
O=C1O/C(=C\c2ccc(O)c(Br)c2)C(c2ccc(O)c(Br)c2)=C1C(=O)c1cc(Br)c(O)c(Br)c1 [CADIOLIDE C] | 3.9
O=C1O/C(=C\c2cc(Br)c(O)c(Br)c2)C(c2cc(Br)c(O)c(Br)c2)=C1C(=O)c1ccc(O)cc1 | 3.9

What follows are molecules tested on Bacillus subtilis (assay: Antibacterial activity against Bacillus subtilis CECT 35 assessed as inhibition of microbial growth incubated for 18 hrs by 2-fold microtiter broth dilution method). Settings: CECT 35, 18 h.
Assay type: functional, organism-based
How it was run: as §1

Compound | MIC [µg/mL]
O=C1O/C(=C\c2ccc(O)cc2)C(c2ccc(O)cc2)=C1C(=O)c1ccco1 | > 125
O=C1O/C(=C\c2ccc(O)cc2)C(c2ccc(O)cc2)=C1C(=O)c1ccc(O)cc1 | > 125
O=C1O/C(=C\c2ccc(O)c(Br)c2)C(c2ccc(O)cc2)=C1C(=O)c1ccc(O)c(Br)c1 | > 125
CN(C)[C@@H]1C(O)=C(C(N)=O)C(=O)[C@@]2(O)C(O)=C3C(=O)c4c(O)cccc4[C@@](C)(O)[C@H]3C[C@@H]12 [TETRACYCLINE] | 0.97
O=C1O/C(=C\c2ccc(O)c(Br)c2)C(c2ccc(O)c(Br)c2)=C1C(=O)c1cc(Br)c(O)c(Br)c1 [CADIOLIDE C] | 125
O=C1O/C(=C\c2cc(Br)c(O)c(Br)c2)C(c2cc(Br)c(O)c(Br)c2)=C1C(=O)c1ccc(O)cc1 | 125

Each molecule was assayed on Escherichia coli (assay: Antibacterial activity against Escherichia coli CECT 100 assessed as inhibition of microbial growth incubated for 18 hrs by 2-fold microtiter broth dilution method). Settings: CECT 100, 18 h.
Assay type: functional, organism-based
How it was run: as §1

Compound | MIC [µg/mL]
O=C1O/C(=C\c2ccc(O)cc2)C(c2ccc(O)cc2)=C1C(=O)c1ccco1 | 31.2
O=C1O/C(=C\c2ccc(O)cc2)C(c2ccc(O)cc2)=C1C(=O)c1ccc(O)cc1 | 62.5
O=C1O/C(=C\c2ccc(O)c(Br)c2)C(c2ccc(O)cc2)=C1C(=O)c1ccc(O)c(Br)c1 | > 125
CN(C)[C@@H]1C(O)=C(C(N)=O)C(=O)[C@@]2(O)C(O)=C3C(=O)c4c(O)cccc4[C@@](C)(O)[C@H]3C[C@@H]12 [TETRACYCLINE] | 3.9
O=C1O/C(=C\c2ccc(O)c(Br)c2)C(c2ccc(O)c(Br)c2)=C1C(=O)c1cc(Br)c(O)c(Br)c1 [CADIOLIDE C] | > 125
O=C1O/C(=C\c2cc(Br)c(O)c(Br)c2)C(c2cc(Br)c(O)c(Br)c2)=C1C(=O)c1ccc(O)cc1 | > 125

The molecules below were run on Salmonella typhi (assay: Antibacterial activity against Salmonella typhi CECT 409 assessed as inhibition of microbial growth incubated for 18 hrs by 2-fold microtiter broth dilution method). Settings: Salmonella enterica, CECT 409, 18 h.
Assay type: functional, organism-based, Salmonella enterica subsp. enterica serovar Typhi
How it was run: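 Compounds in DMSO, ten 2-fold serial dilutions (125 down to 0.24 µg/mL), mixed 1:1 with bacteria in Nutrient Broth at OD620 = 0.001. Incubated overnight (18 h) at 28 or 37 °C depending on strain. Growth read turbidimetrically at OD620; MIC is the lowest concentration completely inhibiting growth, per CLSI. Triplicate runs; tetracycline reference.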

Compound | MIC [µg/mL]
O=C1O/C(=C\c2ccc(O)cc2)C(c2ccc(O)cc2)=C1C(=O)c1ccco1 | 15.6
O=C1O/C(=C\c2ccc(O)cc2)C(c2ccc(O)cc2)=C1C(=O)c1ccc(O)cc1 | 125
O=C1O/C(=C\c2ccc(O)c(Br)c2)C(c2ccc(O)cc2)=C1C(=O)c1ccc(O)c(Br)c1 | 125
CN(C)[C@@H]1C(O)=C(C(N)=O)C(=O)[C@@]2(O)C(O)=C3C(=O)c4c(O)cccc4[C@@](C)(O)[C@H]3C[C@@H]12 [TETRACYCLINE] | 7.81
O=C1O/C(=C\c2ccc(O)c(Br)c2)C(c2ccc(O)c(Br)c2)=C1C(=O)c1cc(Br)c(O)c(Br)c1 [CADIOLIDE C] | 3.9
O=C1O/C(=C\c2cc(Br)c(O)c(Br)c2)C(c2cc(Br)c(O)c(Br)c2)=C1C(=O)c1ccc(O)cc1 | 3.9

These molecules were tested on Pectobacterium carotovorum (assay: Antibacterial activity against Erwinia carotovora CECT 225 assessed as inhibition of microbial growth incubated for 18 hrs by 2-fold microtiter broth dilution method). Settings: CECT 225, 18 h.
Assay type: functional, organism-based
How it was run: as §1

Compound | MIC [µg/mL]
O=C1O/C(=C\c2ccc(O)cc2)C(c2ccc(O)cc2)=C1C(=O)c1ccco1 | > 125
O=C1O/C(=C\c2ccc(O)cc2)C(c2ccc(O)cc2)=C1C(=O)c1ccc(O)cc1 | 125
O=C1O/C(=C\c2ccc(O)c(Br)c2)C(c2ccc(O)cc2)=C1C(=O)c1ccc(O)c(Br)c1 | > 125
CN(C)[C@@H]1C(O)=C(C(N)=O)C(=O)[C@@]2(O)C(O)=C3C(=O)c4c(O)cccc4[C@@](C)(O)[C@H]3C[C@@H]12 [TETRACYCLINE] | 3.9
O=C1O/C(=C\c2ccc(O)c(Br)c2)C(c2ccc(O)c(Br)c2)=C1C(=O)c1cc(Br)c(O)c(Br)c1 [CADIOLIDE C] | 125
O=C1O/C(=C\c2cc(Br)c(O)c(Br)c2)C(c2cc(Br)c(O)c(Br)c2)=C1C(=O)c1ccc(O)cc1 | 125

What follows are molecules tested on Staphylococcus aureus (assay: Antibacterial activity against Staphylococcus aureus CECT 86 assessed as inhibition of microbial growth incubated for 18 hrs by 2-fold microtiter broth dilution method). Settings: CECT 86, 18 h.
Assay type: functional, organism-based
How it was run: as §1

Compound | MIC [µg/mL]
O=C1O/C(=C\c2ccc(O)cc2)C(c2ccc(O)cc2)=C1C(=O)c1ccco1 | 15.6
O=C1O/C(=C\c2ccc(O)cc2)C(c2ccc(O)cc2)=C1C(=O)c1ccc(O)cc1 | 62.5
O=C1O/C(=C\c2ccc(O)c(Br)c2)C(c2ccc(O)cc2)=C1C(=O)c1ccc(O)c(Br)c1 | > 125
CN(C)[C@@H]1C(O)=C(C(N)=O)C(=O)[C@@]2(O)C(O)=C3C(=O)c4c(O)cccc4[C@@](C)(O)[C@H]3C[C@@H]12 [TETRACYCLINE] | 0.24
O=C1O/C(=C\c2ccc(O)c(Br)c2)C(c2ccc(O)c(Br)c2)=C1C(=O)c1cc(Br)c(O)c(Br)c1 [CADIOLIDE C] | 3.9
O=C1O/C(=C\c2cc(Br)c(O)c(Br)c2)C(c2cc(Br)c(O)c(Br)c2)=C1C(=O)c1ccc(O)cc1 | 3.9
